Compound activity as filed in PubChem.
KCNQ1 inh: inhibitors of human KCNQ1 potassium channel; CHO-K1 KCNQ1, FluxOR thallium flux fluorescence; stronger effect = higher value; B-score at 10 µM; 1.3% of 310,000 active; AID 2642;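 active = compounds whose thallium flux B-score, printed positive for inhibition, exceeds three library SD while starting fluorescence stays within three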;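 note: channel opened by potassium depolarization with thallium stimulus after 20 min compound exposure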
hERG protect: compounds protecting human hERG from proarrhythmic drug block | Q12809 | CHO-hERG, FluxOR thallium flux, dofetilide IC70 present | activation (rescue from dofetilide block), less the hit threshold, % at 10 µM | 0.51% of 310,000 active | AID 1511;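 active = activation above the mean of controls blocked by dofetilide plus 5 SD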;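 note: thallium influx through hERG after potassium depolarization seen as dye fluorescence rise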
KCNK3 inh: human KCNK3 channel inhibition, primary screen; O14649; 0.84% of 340,000 active; CHO-KCNK3 thallium flux, FluxOR fluorescence; stronger effect = lower value; B-score at 10 µM;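 active = B-score under library mean minus 4 SD, starting fluorescence ratio at most library mean plus 5 SD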;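 note: more negative B-score means stronger inhibition of thallium flux through KCNK3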
KCNK9 inh: inhibitors of human KCNK9 two-pore domain potassium channel. B-score at 10 µM. AID 488922. Q9NPC2. 1.2% of 310,000 active. HEK293 KCNK9, FluxOR thallium flux fluorescence; stronger effect = lower value;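 active = ratio B-score over 3 SD below the library mean, with starting fluorescence within 5 SD of its mean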;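 note: negative B-score means less thallium flux so channel inhibition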
Target sequence (Q9NPC2 whole entry, looked up, the tested form may be a part): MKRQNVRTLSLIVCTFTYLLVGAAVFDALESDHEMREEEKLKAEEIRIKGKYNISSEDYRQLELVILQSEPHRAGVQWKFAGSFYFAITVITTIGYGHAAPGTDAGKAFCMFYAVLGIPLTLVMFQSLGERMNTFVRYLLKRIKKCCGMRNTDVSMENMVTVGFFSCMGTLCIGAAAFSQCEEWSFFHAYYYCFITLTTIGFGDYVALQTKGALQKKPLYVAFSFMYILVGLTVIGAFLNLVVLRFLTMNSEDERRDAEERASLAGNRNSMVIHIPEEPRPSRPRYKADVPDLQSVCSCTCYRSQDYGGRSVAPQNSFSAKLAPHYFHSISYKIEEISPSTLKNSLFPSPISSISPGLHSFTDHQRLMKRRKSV
KCNQ1 pot: human KCNQ1 channel potentiation or activation. CHO-K1 KCNQ1, thallium flux FluxOR fluorescence; stronger effect = higher value. B-score at 10 µM. 0.35% of 310,000 active. AID 2648;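 active = fluorescence ratio B-score, a plate-corrected score, at least three library SD, with initial intensity B-score within 5 SD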
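Assay system: CHO-K1 cells stably expressing KCNQ1. Medium: assay buffer for compound exposure, DMSO matched across wells. Timing: 37 °C overnight plating, 90-min dark dye load, 20-min compound pretreatment. Signal: kinetic FluxOR fluorescence, 10 s baseline plus 110 s post-stimulus.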
Kir21 block: blocks the mouse Kir2.1 inward-rectifier potassium channel; AID 1672; P35561; B-score at 10 µM; HEK293-Kir2.1, FluxOR thallium flux fluorescence; stronger effect = lower value; 0.85% of 310,000 active;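 active = fluorescence ratio B-score at or below minus 3 SD of library scores, with starting-brightness B-score within 2 SD, cut at about -4.2 in these data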;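 note: channel flux triggered by added potassium and thallium sulfate stimulus; B-score of peak minus minimum fluorescence over baseline after thallium stimulus; more negative B-score means stronger Kir2.1 block with less thallium influx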
KCNK9 inh conf: confirmation of human KCNK9 potassium channel inhibitors. shares compounds with KCNK9 inh. HEK293 KCNK9 cells, FluxOR thallium flux fluorescence. inhibition, % at 10 µM. 43% of 4,900 active. AID 492992;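 active = thallium signal inhibited by more than 5 SD of the compound-free buffer control wells, on both duplicate plates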;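 note: 0% = assay buffer control wells without compound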
Kir21 sel: tests whether KCNK9 modulators also affect mouse Kir2.1; shares compounds with KCNK9 inh; Kir2.1 cells, FluxOR thallium flux fluorescence; inhibition, % at 10 µM; 4% of 4,900 active;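 active = thallium signal drop more than 5 SD beyond the mean of the no-compound control wells, seen in both duplicate plates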;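 note: signal is fluorescence rise after thallium addition divided by baseline fluorescence; plate controls were assay buffer only for no effect and full block by chlorpromazine control for full effect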
KCNK9 uninduced: second counter-screen for KCNK9 modulators: effect in non-induced cells. non-induced KCNK9-HEK293, FluxOR thallium flux. inhibition, % at 10 µM. shares compounds with KCNK9 inh. AID 492997. 40% of 4,900 active;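 active = thallium signal drop beyond 5 SD of the untreated control mean, on both duplicate plates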;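 note: plate controls were buffer only IC0 wells for no effect and SID17386958 at its maximal inhibitory level for full effect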
An asterisk follows results filed as active; i = inactive; . = no result shown. A selection: hits, their analogues and other compounds. The true share with any hit is near 3.7%.

SMILES	KCNQ1 inh	hERG protect	KCNK3 inh	KCNK9 inh	KCNQ1 pot	Kir21 block	KCNK9 inh conf	Kir21 sel	KCNK9 uninduced
O=C(c1ccccc1)N1N=C(c2ccccc2O)CC1c1ccccc1 (stereo not given)	i	-5	i	i	i	0.31	.	.	.
COc1ccc(NC(=O)CSc2nc3ccccc3nc2N2CCCC2)cc1	i	-5	i	i	i	0.23	i	i	i
CS(=O)(=O)N(CC(=O)N1CCN(c2ccccc2)CC1)c1ccc(Cl)c(C(F)(F)F)c1	i	-7	i	i	i	1.6	i	i	i
COc1ccc(-c2cc(C)nc3c(-c4ccccc4)cnn23)cc1	i	-20	i	-9.5*	i	-1.1	58%*	i	51%*
Clc1ccc(CSc2snnc2-c2ccccc2)c(Cl)c1	7*	-17	i	i	i	-2	i	i	25%*
Cc1cccc(OC2(c3ccccc3)OC(=O)c3ccccc32)c1C (stereo not given)	i	-11	i	-13*	i	-0.44	52%*	i	42%*
CCC(C)C(=O)Nc1nc(C)c(-c2csc(Nc3ccccc3OC)n2)s1 (stereo not given)	i	-14	i	-9.2*	i	0.56	58%*	i	28%*
COc1ccccc1/C=C/C=N/N1CCN(Cc2ccccc2)CC1	i	-8	i	i	i	0.87	i	i	i
N#CC1=C(SCC(=O)NC2CC2)NC(=O)C(C#N)C12CCCCC2 (stereo not given)	i	-12	i	i	i	-1.3	.	.	.
OCC1(CCc2ccccc2)CCN(Cc2ccc(OC(F)F)cc2)CC1	i	-16	i	i	i	-3	.	.	.
COc1ccc(Cl)cc1S(=O)(=O)N1CCN(C)CC1	i	-7	i	i	i	-1.7	.	.	.
Cc1ccc(CSc2nnc(SCC(=O)N/N=C/C=C/c3ccccc3[N+](=O)[O-])s2)cc1	i	-7	i	-15*	i	-0.13	64%*	i	30%*
CC1Cc2ccccc2N1C(=O)C1CCCN(S(=O)(=O)c2cccc3nsnc23)C1 (stereo not given)	i	-10	i	i	i	1.5	i	i	i
CN(C)CCNC(C(=O)Nc1cc(Cl)cc(Cl)c1)c1ccccc1 (stereo not given)	i	-3	i	i	i	-1.1	.	.	.
CCOC(=O)c1cnc2c(ccc3ccccc32)c1N	i	0	i	i	i	-0.93	.	.	.
COc1ccc(C(=O)CSc2nc3ccccc3n2CC(=O)c2ccccc2)cc1	i	-10	i	i	i	0	.	.	.
CC1(C)Cc2ccccc2-c2nnc(-c3ccccn3)n21	i	-11	i	i	i	-0.93	.	.	.
CN(C)c1nccc(N(Cc2ccccc2)Cc2ccccc2)c1C#N	i	-6	i	i	i	0.09	i	i	24%*
N#C/C(=C\c1c(Cl)cccc1Cl)c1nc2ccccc2o1	i	-14	i	i	i	0	i	i	i
O=C(NCc1ccccc1)C1(c2ccccc2)CCN(S(=O)(=O)c2ccccc2)CC1	i	-3	i	i	i	0.59	i	i	i
CCn1c(N2CCN(S(=O)(=O)c3ccc(Cl)cc3)CC2)nc2ccccc21	i	5.8*	i	i	i	-0.11	i	i	i
NC(=O)N/N=C/c1c(O)ccc2oc3c(c12)CCCC3	i	-14	i	i	i	-0.39	.	.	.
CC(C)(C)NCCOCCOc1ccc(Cl)cc1C(C)(C)C	i	-5	i	i	i	-1	.	.	.
CCN(CC)S(=O)(=O)c1cc(C(=O)Nc2cccnc2)ccc1Cl	i	-13	i	i	i	-0.03	.	.	.
O=C(NNC(=S)Nc1ccc(Cl)c(Cl)c1)c1ccccn1	i	-11	i	i	i	0.43	i	i	i
SMILES	KCNQ1 inh	hERG protect	KCNK3 inh	KCNK9 inh	KCNQ1 pot	Kir21 block	KCNK9 inh conf	Kir21 sel	KCNK9 uninduced
COc1ccc(-c2noc(C3CCCN(S(=O)(=O)c4cccc(Cl)c4C)C3)n2)cc1OC (stereo not given)	i	-7	i	-12*	i	-1.3	34%*	i	i
COc1ccc(/C=C/C(=O)NCc2cccnc2)cc1	i	-2	i	i	i	-0.01	.	.	.
CSc1nc(N2CCOCC2)c2c3c(sc2n1)CCCC3	i	-4	i	i	i	0.01	.	.	.
O=C(O)c1cccc(CN2C(=O)S/C(=C/c3cccc([N+](=O)[O-])c3)C2=O)c1	i	-16	i	i	i	0.1	i	i	i
CC1CCCC(NC(=O)CN2CCN(S(=O)(=O)c3ccc(Br)s3)CC2)C1C (stereo not given)	.	.	i	.	.	.	.	.	.
CCN(CC)S(=O)(=O)c1ccc(N2CCOCC2)c(NC(=O)CC23CC4CC(CC(Br)(C4)C2)C3)c1	i	-1	i	i	i	-0.1	i	i	i
CCOC(=O)C1CCN(S(=O)(=O)c2ccc3[nH]c(=O)c(=O)[nH]c3c2)CC1	i	-9	i	i	i	-0.51	.	.	.
COc1ccc(Cl)cc1NC(=O)CN(C)C(=O)C12CC3CC(CC(Cl)(C3)C1)C2	i	-11	i	i	i	-0.54	.	.	.
CC1(C)C2CC=C(/C=N/NC(=S)NCCc3ccccc3)C1C2 (stereo not given)	i	-18	i	i	i	2.3	i	i	i
CC1=NNC(=O)/C1=C\c1cn(-c2ccccc2)nc1-c1ccc(Cl)cc1	i	-8	i	i	i	1.2	i	i	i
CCc1ccc(CN(C)CC(=O)Nc2ccc3c(c2)CCC3)cc1	i	-18	i	i	i	-1.5	i	i	i
C=CCN1C(=O)c2ccc(C(=O)N(CC)CC(=O)Nc3ccc(OC)cc3)cc2C1=O	i	-13	i	i	i	1.4	.	.	.
COc1ccc2c(c1)C1=NN(/C(C)=C/C(C)=O)C(c3cccc(F)c3)C1CC2 (stereo not given)	i	-16	i	-12*	i	-1.7	44%*	i	33%*
O=C(NC12CC3CC(CC(C3)C1)C2)c1ccc(-c2ccccc2Cl)o1	i	-5	i	i	i	-2.9	i	i	i
N#Cc1cc(-c2ccccc2)cnc1Sc1ccc(Cl)cc1	i	-14	i	i	i	0.7	i	i	i
